Experiment [1] is described as follows: Inhibition of coliphage T2 thymidylate synthetase using dUMP as substrate preincubated for 20 mins followed by substrate addition. More on the design: species or system Enterobacteria phage T2. The method, boiled down: (§1)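 Enzyme and inhibitor preincubated 20 min at 30 °C in assay mix with 0.11 M 2-mercaptoethanol, 3 × 10^-4 M tetrahydrofolate, 0.012 M formaldehyde and 0.021 M MgCl2. Reaction started by adding dUMP to 4 × 10^-5 M. Enzyme concentrations were 8 × 10^-9 M for L. casei, 8 × 10^-9 M for E. coli (calculated assuming the L. casei turnover number) and 4 × 10^-9 M for T2. Concentration giving 50% inhibition reported.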

A further experiment addresses T1, Thymidylate synthase (Lactobacillus casei, UniProt P00469).
T1 sequence (P00469 whole entry): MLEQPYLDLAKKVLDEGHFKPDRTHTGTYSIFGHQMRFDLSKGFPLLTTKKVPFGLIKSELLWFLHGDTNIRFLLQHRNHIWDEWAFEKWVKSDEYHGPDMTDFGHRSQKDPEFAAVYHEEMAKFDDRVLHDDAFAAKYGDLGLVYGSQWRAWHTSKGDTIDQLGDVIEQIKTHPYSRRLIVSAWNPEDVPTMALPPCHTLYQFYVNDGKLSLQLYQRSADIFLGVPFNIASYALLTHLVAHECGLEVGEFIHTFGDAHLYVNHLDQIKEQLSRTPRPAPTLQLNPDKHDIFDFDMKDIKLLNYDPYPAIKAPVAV
Nature of the experiment: Inhibition of Lactobacillus casei thymidylate synthetase using dUMP as substrate preincubated for 20 mins followed by substrate addition. More on the design: species or system Lacticaseibacillus casei. The method, boiled down:
as §1

Experiment [2] is described as follows: Inhibition of Escherichia coli thymidylate synthetase using dUMP as substrate preincubated for 20 mins followed by substrate addition. The method, boiled down: as §1
For experiment [3], the target named is T2, Thymidylate synthase (Lactobacillus casei) (UniProt P00469).
T2 sequence (whole entry): T1 sequence (P00469 whole entry)
Briefly: Inhibition of Lactobacillus casei thymidylate synthetase using dUMP as substrate at 20 uM preincubated for 5 mins followed by substrate addition relative to control. Particulars: Lacticaseibacillus casei.

The target in experiment [4] is T2, Thymidylate synthase (Lactobacillus casei). Nature of the experiment: Inhibition of Lactobacillus casei thymidylate synthetase using dUMP as substrate at 20 uM preincubated for 10 mins followed by substrate addition relative to control. The note with it: Lacticaseibacillus casei.
The target is the same in experiment [5]. Briefly: Inhibition of Lactobacillus casei thymidylate synthetase using dUMP as substrate at 20 uM preincubated for 20 mins followed by substrate addition relative to control. Particulars: Lacticaseibacillus casei.
The target is the same in experiment [6]. Briefly: Inhibition of Lactobacillus casei thymidylate synthetase using dUMP as substrate at 20 uM preincubated for 40 mins followed by substrate addition relative to control. The note with it: Lacticaseibacillus casei.
Experiment [7] can be described thus: Cytotoxicity against human Hep2 cells assessed as growth inhibition. The experiment is classed as functional. The note with it: HEp-2, read-out: ED50 (the source's name).
Experiment [8] concerns the target T2, Thymidylate synthase (Lactobacillus casei). Nature of the experiment: Inhibition of Lactobacillus casei thymidylate synthetase using dUMP as substrate at 20 uM preincubated for 0 mins followed by substrate addition relative to control. Particulars: Lacticaseibacillus casei.

The results in this text go back to ChEMBL document CHEMBL3227928, “Phosphonate analogue of 2'-deoxy-5-fluorouridylic acid” (J Med Chem, 1979).

A word on the pIC50: it is the negative decadic logarithm of the IC50, by convention in mol/L. One may read the inhibition as the relative decrease from the control value, in per cent. High values mean a response far below the control, low ones a response near the control.

pEC50, pIC50: −log10 of the molar value.

On to `O=c1[nH]c(=O)n([C@H]2C[C@H](O)[C@@H](CCP(=O)(O)O)O2)cc1F`, for which the pIC50 in [1] is 7.22; against Thymidylate synthase, 5.15; in experiment [2] it was 6.22. Moreover, the inhibition in experiment [3] was 45%; in experiment [4], 64%; in experiment [5], 75%; in experiment [6], 85%; in experiment [8], 0%. In addition, the pEC50 in experiment [7] is 4.35.
